Measured values as given in the EternaBench riboswitch data.

System: MS2 coat protein
Test: apparent Kd, MS2 coat protein; higher = weaker binding; RNA-MaP array; FMN 200 µM where present
How it was run: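 The apparent Kd comes from binding curves fitted cluster by cluster, filtered, and summarised as a median. Those curves followed SNAP-549-labelled MS2 coat protein from 0.7 or 1.5 nM, doubling to 3 µM, on Illumina sequencing-chip clusters where stalled E. coli RNA polymerase had transcribed the designs, without and then with constant ligand. The buffer was 100 mM Tris-HCl pH 7.5, 80 mM KCl, 4 mM MgCl2, BSA, DTT, yeast tRNA and Tween-20, and green signal was normalised to red-channel RNA signal and control-cluster median Fmax.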

[1] = designed as: OFF switch for flavin mononucleotide, no ligand
[2] = ligand present: flavin mononucleotide, designed as: OFF switch for flavin mononucleotide
[3] = designed as: ON switch for flavin mononucleotide, no ligand
[4] = ligand present: flavin mononucleotide, designed as: ON switch for flavin mononucleotide

| Sequence | apparent Kd [1] [nM] | apparent Kd [2] [nM] | apparent Kd [3] [nM] | apparent Kd [4] [nM] |
| --- | --- | --- | --- | --- |
| UUUUAACAUGAGGAUCACCCAUGUGAGGAUAUCGAAAUUUAUAUUAAUAUUAAUUUUUCGAGAAGGCACAUUUU | 132 | 150 |  |  |
| UUGCCCGCCGGAGGAUAUCUACUCUGUGGUGCACUGCGUUUGCAAUACAUGAGGAUCACCCAUGUAGAGAAGGCCGAGGGCACA | 318 | 48.3 |  |  |
| UUAUGUUUACAAGGAUAUCAAUUAUUUAUACUUCCUACAUGAGGAUCACCCAUGUUUUUAUAUUUUGAGAAGGUGUAAUGUCGG |  |  | 38.5 | 35.4 |
| CGGGAGUCAGGAUAUACGAACAUGUCGCCAGAUGUCAUGGUACAUGAGGAUCACCCAUGUAGAAGGGAGGCGGU | 50.6 | 30.5 |  |  |
| CCUAUACAUGAGGAUCACCCAUGUCAGGAUAUGGACAGCUACGUCAUAGGACGUAGCACCAGAAGGGACUGGCA | 50.1 | 130 |  |  |
| AACAUGAGGAUCACCCAUGUCCCACCAGAAGGCUGGCGGUCGUGAGAAAGGCCACGACAAAUAACAGAGGAUAUGGUGAAUGCA |  |  | 101 | 19.1 |
| GUUUAGUGAGGAUAUGUGGCUUCGAUCGUGCGAGGGCGGCUACAGAAGGCACAUGAGGAUCACCCAUGUUCCUC | 155 | 428 |  |  |
| UAAUAAAGCAGUGUAUUAAGAUCACAUGAGGAUCACCCAUGUAAGGAUAUGAGCAGAAAAUCUGCUCAGAAGGUACGAACACUG | 9.51 | 32.4 |  |  |
| GUCUCAGCUGAGGAUAUUAUCUGGCUCGACCGAUAAGAAGGCAGUACAUGAGGAUCACCCAUGUGGUUCGUUCG | 37.6 | 84.9 |  |  |
| UUUUUGUGAGGAUAUGCGUAGUAGAACAAUAGUACUACUACGUAGAAGGCACAUGAGGAUCACCCAUGUUCCUC | 37.8 | 254 |  |  |
| GUGGUACAUGAGGAUCACCCAUGUCAGGAUAUCGCGUGGUUUUUUGCGGCCGCGCGCGCGAGAAGGGACGUCUU | 36.3 | 43.3 |  |  |
| AUAAUGUAAGGAUAUCAGUCGACUAGCCUCGGCUAGUCGACUGAGAAGGUACAUGAGGAUCACCCAUGUGUUCC | 140 | 766 |  |  |
| GCUAUCGAUGUAGGAUAUGAUAUAGAAACUAUGUCAGAAGGACAUGAGGAUCACCCAUGUCAAUGGAUGGAGAGAAGAGAUGGC | 26.7 | 52.5 |  |  |
| ACAUAGUAAGGAUAUGCUGCUCGUCACUUGCGUGAUGAGUAGCAGAAGGUACAUGAGGAUCACCCAUGUAAAGA | 30.1 | 20.3 |  |  |
| AAACAGCGAGAUAAUAAUGAUUACAUGAGGAUCACCCAUGUAUAGGAUAUCGUCAGGAAUACUGACGAGAAGGAUACAACGCUG | 16 | 26.5 |  |  |
| UACAUUGCUUAGAAGGGAUAUAUAUAAUUUUAGUCAGGAUAUAGAUACAGUACAACAUGAGGACAUGAGGAUCACCCAUGUAUU |  |  | 25.9 | 18.4 |
| UCCCGAAGGCGGGCCGACCAUACAUGAGGAUCACCCAUGUCGAGAAGGUGCUCACGGGUGGGUGGCAAGGAUAUCGGGUCGGAU |  |  | 93.8 | 42.3 |
| GCGUGGUGUCUAGGAUAUGCCGUGCAACGAGGAGCAGAAGGAGACAUGAGGAUCACCCAUGUAAGCUUAGCCGCUCACAGAGGG | 26.8 | 73.7 |  |  |
| GUGAGACAUGAGGAUCACCCAUGUCAGGAUAUGAUACUAUGUACUUCGGUACAUAGUAUCAGAAGGGACAGUGA | 53.6 | 66.7 |  |  |
| UGGCUACAUGAGGAUCACCCAUGUCAGGAUAUGCCGUCGGAUUGCCUUCGUCGUUCGGGUAGAAGGGACUGCGG | 24.6 | 24.1 |  |  |
| UAUAUAUAGUAAGGAUAUGUAUAUAUUUUACAAACAGAAGGUACUGACAUGAGGAUCACCCAUGUUUUAGUGUGGGCAUGUAGA | 57.8 | 60 |  |  |
| GUCAGCUCGUGAGGAUAUACGACACUGCUUCGGCAGUGUAUUAAGAUCACAUGAGGAUCACCCAUGUAGAAGGCACGAGCUGAU | 8.64 | 145 |  |  |
| UUUAGAUUCAGAGGAUAUUGAUGUUGUAUUUUACAAGAAGGCUGAUUGGUUUGAAUUGUUUUUUAACAUGAGGAUCACCCAUGU |  |  | 28.5 | 20.7 |
| GUAGCAUACGGAGGAUAUGUAGGAUCUACAUGAGGAUCACCCAUGUCAAGGACAGAAGGCCGUAUGCUACAAGAGCGAAAGCUC |  |  | 11.6 | 5.79 |
| AUCAGCUCGUCAGGAUAUACGUCACUGCGUCAGCAGUGUGGUAUGAUCACAUGAGGAUCACCCAUGUAGAAGGGACGAGCUGAU | 8.62 | 132 |  |  |
| UAUAUAUAGUAAGGAUAUGUAUAUAUUGUAUAAACAGAAGGUACUGACAUGAGGAUCACCCAUGUUUUAGUGUGGGCAUGUAGA | 76.5 | 121 |  |  |
| UAUAUAUAGUAAGGAUAUGUAUAUAUUUGAUAAACAGAAGGUACUGACAUGAGGAUCACCCAUGUUUUAGUGUGGGCAUGUAGA | 62.8 | 78.6 |  |  |
